pIC50: −log10 of the molar value.
What follows are compounds tested on DBTRG-05MG (assay: Cytotoxicity against human DBTRG-05MG cells after 72 hrs by MTT assay).
Assay type: functional, cell-based
Outline: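 DBTRG.05-MG cells were grown in RPMI 1640 with 10% heat-inactivated FCS at 37 °C and 5% CO₂. They were seeded at 6×10^3 per well, cultured 72 h, then exposed 72 h to serial dilutions in DMSO (≤1%, ≤200 μM). Viability was read by MTT (0.5 mg/mL, 37 °C), DMSO-solubilized, A570/630, as % of untreated wells. IC50 came from curves; triplicates, mean ± SD.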

Row | SMILES | pIC50
1 | c1ccc(Nc2ncnc3sc4c(c23)CCCC4)cc1 | 3.23
2 | CN(C)c1ncnc2sc3ccccc3c12 | 3.86
3 | CN(C)c1ncnc2sc3c(c12)CCCC3 | 3.83
4 | c1ccc(Nc2ncnc3sc4ccccc4c23)cc1 | 3.96
5 | Cc1ccccc1Nc1ncnc2sc3ccccc3c12 | 4.21
6 | COc1ccccc1Nc1ncnc2sc3c(c12)CCCC3 | 3.24
7 | COc1ccc(Nc2ncnc3sc4c(c23)CCCC4)cc1 | 3.82
8 | COc1ccc(Nc2ncnc3sc4ccccc4c23)cc1 | 3.93
9 | Cc1ccccc1Nc1ncnc2sc3c(c12)CCCC3 | 3.32
10 | COc1ccccc1Nc1ncnc2sc3ccccc3c12 | 4.39

Source: ChEMBL document CHEMBL1165888, “Synthesis and study of antiproliferative activity of novel thienopyrimidines on glioblastoma cells” (Eur J Med Chem, 2010)
